Assays:
[1] = Plasma concentration in BALB/c mouse at 4 to 5 mg/kg, iv administered as single bolus dose by HPLC; type: ADME, organism-based; set-up: dose 4-5 mg/kg, route intravenous
[2] = Cmax in 10^6 mouse alveolar macrophages at 4 to 5 mg/kg administered as inhalable dose measured 6 hrs postinhalation by HPLC; type: ADME, organism-based, Macrophage; set-up: dose 4-5 mg/kg; conditions: in vivo, inhaled_or_intranasal
Outline: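 Mice inhaled 100 μg drug as dry-powder microparticles. Four animals per time point were anesthetized, and lungs were lavaged with chilled saline containing 0.5 mM EDTA. Recovered alveolar macrophages were counted by hemocytometer and extracted. Drug was measured by HPLC-UV and expressed per 10⁶ cells.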

[3] = Clearance in BALB/c mouse at 4 to 5 mg/kg, iv administered as single bolus dose by HPLC; type: ADME, organism-based; set-up: dose 4-5 mg/kg, route intravenous; conditions: in vivo
[4] = Plasma concentration in BALB/c mouse at 4 to 5 mg/kg administered as inhalable bolus dose by HPLC; type: ADME, organism-based; set-up: dose 4-5 mg/kg; conditions: inhaled or intranasal
Outline: (§1)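 BALB/c mice (25–30 g, either sex, groups of 4) given 100 μg drug by dry-powder inhalation of spray-dried polylactide microparticles (~10 mg charged, fluidized by 30 actuations over 30 s, nose-only). Noncompartmental extravascular-bolus fit; mean ± SD.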

[5] = tested on: Mus musculus; assay: Volume of distribution in BALB/c mouse at 4 to 5 mg/kg administered as inhalable bolus dose by HPLC; type: ADME, organism-based; set-up: dose 4-5 mg/kg; conditions: in vivo, inhaled_or_intranasal; outline: as §1
[6] = Elimination rate constant in human THP1 cells at 3 ug/ml administered as microparticles after 10 mins by HPLC; type: ADME, cell-based; conditions: THP-1 cells
Outline: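 THP-1 cells (10⁶/well) were differentiated with PMA for 14 h, washed, and rested 10 h. Microparticles (12 μg/ml, drug-equivalent 3 μg/ml) were added for 2 h, then washed out. Duplicate wells were lysed by freeze-thaw at serial times and analyzed by HPLC. A one-compartment model with no lag and first-order elimination was fitted.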

[7] = tested on: Mus musculus; assay: (§2) Clearance in BALB/c mouse at 4 to 5 mg/kg administered as inhalable bolus dose by HPLC; type: ADME, organism-based; set-up: dose 4-5 mg/kg; conditions: in vivo, inhaled_or_intranasal; outline: as §1
[8] = tested on: Serum; assay: AUC (OBS) in BALB/c mouse serum at 4 to 5 mg/kg, iv administered as single bolus dose by HPLC; type: ADME, organism-based; set-up: dose 4-5 mg/kg, route intravenous; conditions: in vivo
[9] = tested on: Serum; assay: AUC (OBS) in BALB/c mouse serum at 4 to 5 mg/kg administered as inhalable bolus dose by HPLC; type: ADME, organism-based; set-up: dose 4-5 mg/kg; conditions: in vivo, inhaled_or_intranasal; outline: as §1
[10] = Cmax in 10^6 mouse alveolar macrophages at 4 to 5 mg/kg, iv measured after 4 hrs by HPLC; type: ADME, organism-based, BALB/c, Macrophage; set-up: dose 4-5 mg/kg, route intravenous; conditions: in vivo
Outline: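 After a 100 μg i.v. caudal-vein dose, four mice per time point underwent bronchoalveolar lavage with chilled saline plus 0.5 mM EDTA. Macrophages in the lavage were counted by hemocytometer and lysed, and drug was quantified by HPLC-UV per 10⁶ cells.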

[11] = tested on: Mus musculus; assay: Volume of distribution in BALB/c mouse at 4 to 5 mg/kg, iv administered as single bolus dose by HPLC; type: ADME, organism-based; set-up: dose 4-5 mg/kg, route intravenous; conditions: in vivo
[12] = Elimination rate constant in human THP1 cells at 3 ug/ml after 10 mins by HPLC; type: ADME, cell-based; conditions: THP-1 cells
[13] = Half life in BALB/c mouse serum at 4 to 5 mg/kg, iv administered as single bolus dose by HPLC; type: ADME, organism-based; set-up: dose 4-5 mg/kg, route intravenous
[14] = as §2; type: ADME, organism-based; set-up: dose 4-5 mg/kg; conditions: BALB/c, in vivo, inhaled or intranasal; outline: as §1
[15] = Half life in BALB/c mouse serum at 4 to 5 mg/kg administered as inhalable bolus dose by HPLC; type: ADME, organism-based; set-up: dose 4-5 mg/kg; conditions: inhaled or intranasal; outline: as §1

`NNC(=O)c1ccncc1` [ISONIAZID] gave a Cmax [1] of 3240 ng/mL, a Cmax [2] of 0.56 µg and a clearance [3] of 0.0738 mL/min. For the same compound, the Cmax [4] was 2370 ng/mL, the Vz [5] was 1670 mL and the k el at 10 min, 3 ug/ml [6] was 0.000102 s⁻¹. The CL [7] was 63.9 mL/h, the AUC [8] was 16.64 µg/mL/h and the AUC [9] was 55.34 µg/mL/h. It also gave a Cmax [10] of 0.29 µg, a Vz [11] of 41.34 mL and a k el at 10 min, 3 ug/ml [12] of 9.44e-06 s⁻¹.
With `CO[C@H]1/C=C/O[C@@]2(C)Oc3c(C)c(O)c4c(c3C2=O)C2=NC3(CCN(CC(C)C)CC3)NC2=C(NC(=O)/C(C)=C\C=C\[C@H](C)[C@H](O)[C@@H](C)[C@@H](O)[C@@H](C)[C@H](OC(C)=O)[C@@H]1C)C4=O` [RIFABUTIN] the Cmax [1] was 3470 ng/mL, the Cmax [2] was 1.65 µg and the half-life [13] was 1210 min. It also gave a clearance [3] of 0.017 mL/min, a Cmax [4] of 1590 ng/mL and a Vz [5] of 2308.84 mL. For the same compound, the k el at 10 min, 3 ug/ml [6] was 1.67e-05 s⁻¹, the CL/F [14] was 0.195 mL/min and the AUC [8] was 90.82 µg/mL/h. It also gave an AUC [9] of 109.35 µg/mL/h, a half-life [15] of 4.98 days and a Cmax [10] of 0.32 µg. For the same compound, the Vz [11] was 29.52 mL and the k el at 10 min, 3 ug/ml [12] was 1.39e-06 s⁻¹.
